Assay results published in article PMC5977998 (Journal of the American Chemical Society, 2017).

Columns and labels:
[1] = tested on: BCL2 i-motif / BCL2 transcription; settings: cited from earlier work
[2] = tested on: PDGFR-β promoter R1 mutant NHE luciferase construct; test: Luciferase reporter assay, R1 NHE construct; assay type: cell-based, human; settings: HEK 293, 100 μM, 24 h
SK-N-SH = test: MTS cytotoxicity assay in SK-N-SH; assay type: cell-based; settings: read-out: IC50 concentration in SK-N-SH
[3] = tested on: PDGFR-β promoter WT-NHE luciferase construct; test: Luciferase reporter assay, WT-NHE construct; assay type: cell-based, human; settings: 24 h
[4] = tested on: R1 mutant PDGFR-β i-motif; test: CD spectral and thermal-melt analysis with R1 mutant i-motif; assay type: binding, human
Method in brief: (§1)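 Oligo at 5 μM final in 10 mM sodium cacodylate, pH 6.5. Heated to 95 °C for 5 min, slowly cooled to room temperature, then given molar equivalents of compound or DMSO for 30 min. CD spectra 230–350 nm at room temperature, triplicate scans averaged and baseline-corrected. Melts followed at 286 nm, 20–95 °C at 1 °C/min. Tm by nonlinear regression.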

WT PDGFR-β i-motif = test: CD spectral and thermal-melt analysis with WT i-motif; assay type: binding, human; settings: increasing concentrations of compound
Method in brief: as §1

PDGFR-β transcript = test: qRT-PCR of PDGFR-β transcript in SK-N-SH; assay type: cell-based; settings: 24 h, relative to DMSO control
[5] = tested on: PDGFR-β Py41 WT i-motif FRET probe; test: i-motif FRET assay, WT probe; assay type: binding, human; settings: probe 20 nM, compound 200 nM, 30 min
HEK293 = test: MTS cytotoxicity assay in HEK293; assay type: cell-based, human; settings: read-out: IC50 in HEK 293
[6] = tested on: NO-NHE luciferase construct; test: Luciferase reporter assay, NO-NHE construct; assay type: cell-based, human; settings: HEK 293, 100 μM, 24 h
[7] = tested on: PDGFR-β NHE WT 41-mer (FL Pu41); assay type: binding, human; settings: CD spectral and thermal melt analysis
Method in brief: (§2)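 Oligo at 5 μM final in 50 mM Tris-HCl with 50 mM K+, pH 7.4. Heated to 95 °C for 5 min, slowly cooled, then incubated 30 min with molar equivalents of compound or DMSO. CD 230–330 nm at room temperature, triplicate scans averaged and baseline-corrected. Melt at 262 nm from 20 to 95 °C at 1 °C/min. Tm by nonlinear regression, ±1 °C.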

[8] = tested on: PDGFR-β Py41 R1 mutant i-motif FRET probe; test: i-motif FRET assay, R1 mutant probe; assay type: binding, human
[9] = tested on: PDGFR-β NHE G-quadruplexes; settings: cited from earlier work
[10] = tested on: PDGFR-β 3′-end G-quadruplex; test: CD spectral and thermal-melt analysis with constituent PDGFR-β G-quadruplexes; assay type: binding, human
Method in brief: as §2

For `CC(C)CCC[C@@H](C)[C@H]1CC[C@H]2[C@@H]3CC[C@H]4C[C@H](NC(=O)C[N+]5(C)CCCCC5)CC[C@]4(C)[C@H]3CC[C@]12C.[I-]` [IMC48], the “effect on BCL2 transcription” value [1] is given as “increased BCL2 transcription”.

For `COc1ccc2c(c1)CN([C@@H](C)[C@H]1CC[C@H]3[C@@H]4CC[C@H]5C[C@@H](O)CC[C@]5(C)[C@H]4CC[C@]13C)CO2` [IMC76], the “effect on BCL2 transcription” value [1] is given as “decreasing BCL2 transcription”.

For `CN1CCc2ccccc2C1Cc1ccccc1NC(=O)c1sc2ccccc2c1Cl` (stereo not shown) [NSC309874], the “downregulation of luciferase activity, R1 NHE construct” value [2] was roughly 50%, the IC50 (SK-N-SH) was 100 µM and the “downregulation of luciferase activity, WT-NHE construct” value ([3]; HEK 293, 100 μM) was “approximately 45%”. For the same compound, the “effect on Tm of R1 mutant i-motif” value ([4]; CD thermal melt) was “small increase in Tm”, the “effect on CD of R1 mutant i-motif” value ([4]; increasing concentrations of compound) was “little change in the CD” and the “shift in λMAX of CD spectrum of WT i-motif” value (WT PDGFR-β i-motif) was “from 286 to 279”. The “reduction of PDGFR-β expression” value (PDGFR-β transcript; 0.5 IC50 (50 μM)) was “approximately 25%”, the “reduction of PDGFR-β expression” value (PDGFR-β transcript; IC50 (100 μM)) was roughly 50% and the “increase in FRET signal, WT probe” value [5] was 170%. The IC50 (HEK293) was greater than 100 µM, the “effect on luciferase activity, NO-NHE construct” value [6] was “does not inhibit transcription” and the “interaction with PDGFR-β G-quadruplex-forming sequence” value [7] was “negligible interaction”. For the same compound, the “increase in FRET of the R1 mutant” value ([8]; FRET (pH 6.6) high-throughput screening) was “more than 2 fold” and the “increase in FRET signal, R1 mutant probe” value ([8]; probe 20 nM, compound 200 nM, 30 min) was 218%.

For `Cc1c2ccncc2c(C)c2c1[nH]c1ccc(OCCN(C)C)cc12` [NSC338258], the “binding to PDGFR-β NHE compared with MYC promoter G-quadruplex” value [9] is listed as “binds almost as well to the PDGFR-β NHE as to the MYC promoter G-quadruplex”, the “selectivity of luciferase inhibition WT-NHE versus NO-NHE” value ([3]; IC50 and 50% IC50 concentrations) is listed as “moderate degree of selectivity” and the “increase in thermal stability of 3′-end G-quadruplex” value ([10]; 1 mol equiv of compound) is listed as 4 °C. For the same compound, the “increase in thermal stability of 3′-end G-quadruplex” value ([10]; 2 mol equiv of compound) was 9 °C.

For `Cc1oc2nc1-c1nc(co1)-c1nc(co1)-c1nc(co1)-c1nc(co1)-c1nc(co1)C1=NC(CS1)c1nc-2c(C)o1` (stereo not shown) [telomestatin], the “G-quadruplex binding selectivity in PDGFR-β NHE” value [9] is given as “appeared to bind selectively to the 3′-end G-quadruplex” and the “effect on PDGFR-β” value [9] is given as “produced a decrease in PDGFR-β”.
